From PubChem BioAssay AID2375 (NMMLSC, 2010)
Records with an inconclusive call do not appear. Calls of active or inactive are those of the source.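 How the source made its calls: active means compounds that lower growth-factor-driven active Cdc42 or Rac1 at 10 micromolar by more than 15 percent; inactive means the rest, inconclusive results apart.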

Columns and labels:
Cdc42 = assay: cellular Cdc42/Rac1 GTP-loading by G-LISA – cell lysate, ELISA, panel, Ras-related GTPase inhibitor project, profiling panel (AID 2375); conditions: NIH 3T3 cells, EGF-stimulated, PAK G-LISA active GTPase, stronger effect = lower value
Method in brief: (§1)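 system = 3T3 lysates on PAK-coated wells | amount = equal cellular protein per well from snap-frozen lysates | reagent = EGF 10 ng/ml, with or without | dosing = compound at 1 and 10 µM | detection = colorimetric PAK-capture ELISA | evaluation = ng active GTPase per lysate, normalized to maximal EGF response | control set = EGF-stimulated and unstimulated lysates, GTPase standard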

Rac1 = assay: as above; conditions: NIH 3T3 cells, EGF-stimulated, PAK G-LISA active GTPase, stronger effect = lower value
Method in brief: as §1

Row | SMILES | normalized active GTPase (Cdc42; active GTPase, at 1 µM) | normalized active GTPase (Rac1; active GTPase, at 1 µM) | normalized active GTPase (Cdc42; at 10 µM) | normalized active GTPase (Rac1; at 10 µM)
1 | NS(=O)(=O)c1ccc(N2N=C(c3ccccc3)CC2c2ccc(Br)cc2)cc1 (centres undefined) | 1.12 | 0.5 | 0.895 (inactive) | 0.47
2 | COc1ccc(C2CC(c3ccccc3)=NN2c2ccc(S(N)(=O)=O)cc2)cc1OC (centres undefined) | 0.87 |  | 0.856 (inactive) | 
3 | COc1ccc(C2CC(c3cccc(OC)c3)=NN2c2ccc(S(N)(=O)=O)cc2)cc1 (centres undefined) | 0.442 |  | 1.25 (inactive) | 
4 | Cc1cccc(C2CC(c3ccccc3)=NN2c2ccc(S(N)(=O)=O)cc2)c1 (centres undefined) | 0.979 | 1.09 | 0.726 | 0.932 (inactive)
5 | NS(=O)(=O)c1ccc(N2N=C(c3ccccc3)CC2c2cccc(Br)c2)cc1 (centres undefined) | 0.764 | 0.556 | 1.4 (inactive) | 0.691

Second part, led by results:

Row | normalized active GTPase (Cdc42; active GTPase, at 1 µM) | normalized active GTPase (Rac1; active GTPase, at 1 µM) | SMILES | normalized active GTPase (Cdc42; at 10 µM) | normalized active GTPase (Rac1; at 10 µM)
6 | 0.923 | 0.724 | COc1ccc(C2CC(c3ccccc3)=NN2c2ccc(S(N)(=O)=O)cc2)cc1 (centres undefined) | 0.626 | 0.612
7 | 0.994 | 0.782 | Cc1ccc(C2CC(c3ccccc3)=NN2c2ccc(S(N)(=O)=O)cc2)cc1 (centres undefined) | 0.667 | 0.941 (inactive)
